Results pooled from the literature.

Compound	tested on	assay	test system	conditions	measurement	value
N#C[C@@]1(c2ccc3c(N)ncnn23)O[C@H](COC(=O)C2CCCCC2)[C@@H](O)[C@H]1O	HEp-2	cell growth or viability, CCK-8	–	5 days	CC50	44.7 µM
Nc1ccn([C@@H]2O[C@H](CO)[C@@H](O)C2(F)F)c(=O)n1	MCF7	cell growth or viability, MTT	–	0.625 µg/mL, 48 h	viability	68.6%
COCC(=O)N1CCC[C@H](C(=O)NCc2nc(-c3ccc(C)nc3)cs2)C1	–	metabolic stability	human, liver microsomes	0.5 µM	microsomal CLint	5.1 µL/min/mg
CCC(CC)COC(=O)[C@H](C)N[P@](=O)(OC[C@H]1O[C@@](C#N)(c2ccc3c(N)ncnn23)[C@H](O)[C@@H]1O)Oc1ccccc1	HEp-2	cell growth or viability, CCK-8	–	5 days	CC50	2.95 µM
NCCOCC(=O)N1CCC[C@H](C(=O)NCc2nc(-c3ccc(C(F)(F)F)cc3)cs2)C1	–	metabolic stability	male Sprague-Dawley rat, liver microsomes	0.5 µM	microsomal CLint	< 3 µL/min/mg
CC[C@H](C)[C@H](N)C(=O)OC[C@H]1O[C@@](C#N)(c2ccc3c(N)ncnn23)[C@H](O)[C@@H]1O	HEp-2	cell growth or viability, CCK-8	–	5 days	CC50	> 100 µM
COCC(=O)N1CCC[C@H](C(=O)NCc2nc(-c3ccc(C#N)cc3)cs2)C1	–	metabolic stability	human, liver microsomes	0.5 µM	microsomal CLint	10 µL/min/mg
Cc1ncsc1-c1ccc(CNC(=O)[C@@H]2C[C@@H](O)CN2C(=O)[C@@H](NC(=O)COCCOCCn2cc(COc3ccc(-c4nc5cc(-c6ccccc6)ccn5c4Nc4ccc(C(=O)O)cc4)cc3)nn2)C(C)(C)C)cc1	MCF7	cell growth or viability	–	72 h	CC50	74 µM
O=C(O)COc1cccc(-c2nc(Nc3ccc4[nH]ncc4c3)c3ccccc3n2)c1	Solute carrier organic anion transporter family member 1B3 (SLCO1B3, Homo sapiens, UniProt Q9NPD5)	transporter uptake, inhibitor	–	–	IC50	1.55 µM
COc1ccc2c(c1)CN(C(=O)CCN1CCC(Cc3ccccc3)CC1)CC[S@@+]2[O-]	–	–	male human, plasma	intravenous, 0.05 mg/kg, healthy volunteers	clearance	203 mL/min
O=C(Nc1ccc(S(=O)(=O)O)c2ccccc12)c1ccc(=O)oc1	TZM-bl	cell growth or viability, resazurin	–	–	CC50	> 12.5 µM
CC(C)(N)COCC(=O)N1CCC[C@H](C(=O)NCc2nc(-c3ccc(C(F)(F)F)cc3)cs2)C1	–	metabolic stability	male Sprague-Dawley rat, liver microsomes	0.5 µM	microsomal CLint	9.9 µL/min/mg
CC(C)[C@@H](N)C(=O)OC[C@H]1O[C@@](C#N)(c2ccc3c(N)ncnn23)[C@H](O)[C@@H]1O	HEp-2	cell growth or viability, CCK-8	–	5 days	CC50	> 100 µM
